Assay [1] concerns MCF7. Kind of assay: Cytotoxicity against human MCF7 cells at 50 uM after 48 hrs by MTS assay. The assay is classed as functional, cell-based. The method in brief: (§1)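 Cells seeded at 2−5 × 10^3 per well by growth rate and allowed to attach overnight. Medium then replaced with medium holding test compound or 0.1% DMSO, made by serial dilution of 100 mM DMSO stocks. Incubated 48 h at 37 °C in humidified 5% CO2. MTS added, 90 min at 37 °C in the dark, absorbance read at 490 nm. Run in triplicate.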
On the technique in general: Tetrazolium dyes change colour on reduction, which living cells bring about.

Assay [2] deals with HeLa. Kind of assay: Cytotoxicity against human HeLa cells at 50 uM after 48 hrs by MTS assay. The assay is classed as functional, cell-based. The method in brief:
as §1

The test system of assay [3] is A549. Kind of assay: Cytotoxicity against human A549 cells at 50 uM after 48 hrs by MTS assay. The assay is classed as functional, cell-based. A digest of the protocol:
as §1

The test system of assay [4] is HCT-116. Kind of assay: Cytotoxicity against human HCT116 cells at 50 uM after 48 hrs by MTS assay. The assay is classed as functional, cell-based. The method in brief:
as §1

For assay [5], the system named is T-24. The assay is described as follows: Cytotoxicity against human T24 cells at 50 uM after 48 hrs by MTS assay. In kind it is functional, cell-based. The method in brief:
as §1

In assay [6] the test system is MCF7. Kind of assay: Cytotoxicity against human MCF7 cells after 48 hrs by MTS assay. In kind it is functional, cell-based. As to conditions: MCF7, 48 h. The method in brief:
as §1

In assay [7] the test system is HCT-116. The assay is described as follows: Induction of autophagy in human HCT116 cells assessed as increase in ratio of LC3-II to actin expression at 5 uM after 2 hrs by Western blot analysis relative to control. In kind it is functional. A digest of the protocol: (§2)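 HCT116 colon carcinoma cells were grown in RPMI-1640 with fetal bovine serum and antibiotics, split overnight to 50% confluence, then dosed. Cells were lysed in 50 mM Tris-HCl pH 7.4, 2 mM EDTA, 2 mM EGTA, 1 mM DTT, 1% Triton X-100 and protease inhibitors. SDS-PAGE and PVDF blot used polyclonal anti-LC3, anti-actin and ECL. LC3-II/actin was measured by densitometry, representative of three experiments.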
In general terms: A western blot detects proteins with antibodies after separation by electrophoresis.

Assay [8] concerns HCT-116. The assay is described as follows: Induction of autophagy in human HCT116 cells assessed as accrual of membrane vacuoles and autophagosome-like structure with double-membrane sturctures formation at 10 uM after 2 hrs by electron microscopy. The assay is classed as functional, cell-based. A digest of the protocol:
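HCT116 cells in RPMI-1640 treated 2 h. Cells washed three times with PBS, trypsinized and pelleted. Pellets fixed overnight in 4% paraformaldehyde at 4 °C, postfixed 1 h at room temperature in 1% OsO4 in cacodylate buffer, dehydrated stepwise in ethanol, rinsed in propylene oxide and embedded in Spurr resin. Thin sections examined by transmission electron microscopy.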

In assay [9] the test system is HCT-116. The assay is described as follows: Induction of autophagy in human HCT116 cells assessed as increase in ratio of LC3-II to actin expression at 10 uM after 2 hrs by Western blot analysis relative to control. The assay is classed as functional. The method in brief: as §2
Assay [10] has as its system HeLa. The assay is described as follows: Cytotoxicity against human HeLa cells after 48 hrs by MTS assay. The assay is classed as functional, cell-based. A digest of the protocol:
as §1

Assay [11] concerns HCT-116. The assay is described as follows: Induction of autophagy in human HCT116 cells transfected with plasmid expressing GFP-LC3 at 10 uM by DAPI staining based fluorescence microscopy. In kind it is functional, cell-based. A digest of the protocol: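 HCT116 cells transfected with a GFP-LC3 plasmid. Transfection was 12 h by the legend and 24 h by the methods. Cells then incubated at 37 °C in RPMI-1640 with test compound or 1/1000 DMSO, fixed and stained with DAPI. GFP-LC3 puncta imaged by confocal fluorescence microscopy.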

The test system of assay [12] is A549. Kind of assay: Cytotoxicity against human A549 cells after 48 hrs by MTS assay. Particulars: A549, 48 h. The assay is classed as functional, cell-based. A digest of the protocol:
as §1

A short description of assay [13]: Cytotoxicity against human T24 cells after 48 hrs by MTS assay. In kind it is functional, cell-based. Particulars: T-24, 48 h. The method in brief:
as §1

The test system of assay [14] is HCT-116. The assay is described as follows: Cytotoxicity against human HCT116 cells after 48 hrs by MTS assay. The assay is classed as functional, cell-based. As to conditions: HCT-116, 48 h. A digest of the protocol:
as §1

Assay [15] relates to HCT-116. The assay is described as follows: Induction of autophagy in human HCT116 cells assessed as increase in ratio of LC3-II to actin expression at 2.5 uM after 2 hrs by Western blot analysis relative to control. In kind it is functional. A digest of the protocol:
as §2

Among the data in ChEMBL document CHEMBL3232908, “Guanacastane diterpenoids from the plant endophytic fungus Cercospora sp” (J Nat Prod, 2014) are Activity, IC50 and Ratio values, retold here.

Each structure is given as a SMILES string. pIC50: −log10 of the molar value. The source made the active and inactive calls. The calls are words filed in the database; no cut-off is given here.

Turning to `C[C@H](CO)[C@H]1CC(=O)[C@@H]2[C@H]3OCC4=C3[C@@](C)(CCC4=O)CC[C@]12C`, the result in assay [1], in assay [2], in [3], in assay [4] and in assay [5] was inactive.

For `CC(C)C1=C(O)C(=O)C2=CC3=C(CO)C(=O)[C@H](O)C[C@@]3(C)CC[C@@]21C`, the result in assay [1], in [2], in assay [3], in assay [4] and in [5] was inactive.

`CC(C)C1=C(O)C(=O)C2=CC3=C(CCC4=C5C=C6C(=O)C(O)=C(C(C)C)[C@@]6(C)CC[C@]5(C)C[C@@H](O)C4=O)C(=O)[C@H](O)C[C@@]3(C)CC[C@@]21C`: the result in assay [1], in [2], in [3], in [4] and in [5] was inactive.

One may read the pIC50 as the IC50 on a negative log10 scale, so that one unit is a factor of ten. Higher therefore signals a low IC50. As to `CC(C)C1=C(O)C(=O)C2=CC3=C(CCC4=C5CC6=C(O)C(=O)[C@H](C(C)C)[C@@]6(C)CC[C@]5(C)C[C@@H](O)C4=O)C(=O)[C@H](O)C[C@@]3(C)CC[C@@]21C`, the pIC50 in assay [6] is 4.34; in [10] it was 4.71; in assay [12] it was 4.53; in [13], 5.09; in [14], 4.67. In addition, the Ratio in [7] came out at 1.3; in assay [9], 1.4; in [15] it was 1.2. In addition, the result in assay [8] and in [11] was Active.

For `CC1=C2C=C3C(=O)C(O)=C([C@H](C)CO)[C@@]3(C)CC[C@]2(C)C[C@@H](O)C1=O`, the outcome in assay [1], in assay [2], in [3], in [4] and in assay [5] was inactive.

With `CC(C)[C@H]1CC(=O)C2=CC3=C(CO)C(=O)C(O)=C[C@@]3(C)CC[C@@]21C`, the outcome in [1], in [2], in [3], in [4] and in assay [5] was inactive.
